The values below come from article PMC4740292 (EBioMedicine, 2015).

Where two headings read alike, the source gives them in different places.

For data set [1], the system named is Huh7.5.1 cells. Put plainly: Cytotoxicity. Type of data set: cell-based, human.
The subject of data set [2] is HCVcc-Luc. Put plainly: Time-of-addition assay, HCVcc-Luc on Huh7.5.1 cells. The settings on record: 2 μM for 3 h, added at indicated time points. Type of data set: cell-based, Hepatitis C virus. Put shortly: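 Huh7.5.1 cells inoculated with HCVcc-Luc at 37 °C for 3 h. At set time points, test compound at 2 μM (or DMSO) added for 3 h, then removed. Cells kept a further 48 h at 37 °C before luciferase readout. Mean of n = 3 with s.d.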

The test system of data set [3] is JFH-1 genotype 2a infectious virus (HCVcc). The following applies: for TI (CC50/EC50) / EC50 / HCVcc infection / HCV entry inhibition (in words): Huh7.5.1.
For data set [4], the system named is HCVpp. The experiment in a line: HCVpp infection of primary human hepatocytes. The class given is cell-based, Hepatitis C virus. The settings on record: pretreatment of PHHs at non-cytotoxic concentrations.
Data set [5] is described as follows: Human liver microsomal stability assay. The class given is in vitro ADME. The following applies: both, human liver microsomes, pH 7.4. Background: Liver microsomes are vesicles of endoplasmic reticulum, rich in cytochrome P450 enzymes.
For data set [6], the system named is HCV replicon cell line 2-3(+). The experiment in a line: HCV replicon cell line 2-3. The class given is cell-based, Hepatitis C virus (Genotype 1b). The following applies: 20 nM, 24, 48 or 72 hours, replicon cells.
The subject of data set [7] is CHIKVpp. Put plainly: CHIKVpp infection of Huh7.5.1 cells, luciferase assay. Type of data set: cell-based, Chikungunya virus. The following applies: Huh7.5.1, Roc-A 10 nM, Fig. S3F.
Data set [8] has as its target PHB-CRaf interaction (Homo sapiens, UniProt P35232+Q99623). Put plainly: Co-IP of Flag-CRaf and V5-tagged PHB1 & 2 in 293T cells. Type of data set: cell-based. The following applies: 20 nM. Put shortly: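 Flag-CRaf and V5-tagged PHB1 and PHB2 co-expressed in 293T cells by co-transfection. Cells left untreated or exposed to test compound at 20 nM, then immunoprecipitated with anti-Flag antibody. Co-precipitated PHB1/PHB2 and CRaf detected by immunoblotting.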

The target of data set [9] is cell surface PHB1 and 2 (Homo sapiens, UniProt P35232+Q99623). Put plainly: Cell surface biotinylation assay, Huh7.5.1 cells. The class given is cell-based. The settings on record: 20 nM.
In data set [10] the target is PHB1, PHB2, CRaf, Ras (Homo sapiens, UniProt P35232+Q99623). The experiment in a line: Western blotting of cellular PHB1, PHB2, CRaf and Ras in Huh7.5.1 cells. The class given is cell-based. The settings on record: 20 nM, 1, 2 and 3 days. On the technique in general: Immunoblotting shows a protein as a band on a membrane.
PHB1, PHB2, CRaf, Ras, sequence (P35232 2-272 limits assumed): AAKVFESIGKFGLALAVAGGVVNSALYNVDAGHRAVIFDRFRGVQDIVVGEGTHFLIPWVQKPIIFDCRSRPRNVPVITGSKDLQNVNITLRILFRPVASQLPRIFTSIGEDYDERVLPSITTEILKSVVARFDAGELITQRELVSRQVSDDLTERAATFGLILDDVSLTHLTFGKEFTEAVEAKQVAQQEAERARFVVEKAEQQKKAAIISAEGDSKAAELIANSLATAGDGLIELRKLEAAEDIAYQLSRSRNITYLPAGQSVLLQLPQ
PHB1, PHB2, CRaf, Ras, sequence (Q99623 2-299 limits assumed): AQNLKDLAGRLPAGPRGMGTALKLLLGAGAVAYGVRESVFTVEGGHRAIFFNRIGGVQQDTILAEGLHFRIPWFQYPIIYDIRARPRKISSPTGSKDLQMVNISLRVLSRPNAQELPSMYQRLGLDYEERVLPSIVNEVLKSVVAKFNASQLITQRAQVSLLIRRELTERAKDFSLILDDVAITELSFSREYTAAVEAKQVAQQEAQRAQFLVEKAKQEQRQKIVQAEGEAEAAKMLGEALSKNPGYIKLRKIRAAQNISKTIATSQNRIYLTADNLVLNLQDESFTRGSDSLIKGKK
Where [11] appears, read: compounds incubated with cells for a total of 3 h.
Setting [12] is: compounds incubated with cells for a total of 48 h.

PHB-CRaf interaction, sequence (P35232 whole entry): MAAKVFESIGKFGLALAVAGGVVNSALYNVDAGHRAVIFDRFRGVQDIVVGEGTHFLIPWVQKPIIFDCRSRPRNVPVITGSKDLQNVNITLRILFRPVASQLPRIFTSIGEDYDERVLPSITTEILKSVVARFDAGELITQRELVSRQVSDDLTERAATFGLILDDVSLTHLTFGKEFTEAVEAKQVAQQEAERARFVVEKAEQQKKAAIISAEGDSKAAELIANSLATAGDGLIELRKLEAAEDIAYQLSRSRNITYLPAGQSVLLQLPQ
PHB-CRaf interaction, sequence (Q99623 whole entry): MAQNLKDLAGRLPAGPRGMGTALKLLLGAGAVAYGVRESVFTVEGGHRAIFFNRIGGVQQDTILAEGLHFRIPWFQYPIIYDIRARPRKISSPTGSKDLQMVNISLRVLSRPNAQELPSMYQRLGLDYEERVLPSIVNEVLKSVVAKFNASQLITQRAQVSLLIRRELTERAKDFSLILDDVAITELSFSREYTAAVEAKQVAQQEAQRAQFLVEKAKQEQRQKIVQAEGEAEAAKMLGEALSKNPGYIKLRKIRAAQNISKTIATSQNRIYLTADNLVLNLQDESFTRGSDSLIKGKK

Turning to (±)-aglaroxin C [(±) Aglaroxin C (C10)], the values for the CC50 in [1] (setting [11]) and in data set [1] (setting [12]) were 10000 nM and 20 nM, respectively. Moreover, the “anti-HCV activity by time of addition” value in data set [2] is recorded as “maximal anti-HCV activity when added together with the virus but lost its activity when added 3 h after the infection was initiated”. The “TI (CC50/EC50)” value in data set [3] (3 h incubation) worked out at 100; in [3] (48 h incubation), 500. In data set [3] (JFH-1 genotype 2a infectious virus in cell culture), the “half-maximum effective concentrations (EC50), in words” value is recorded as “picomolar”. Besides, the figures for the EC50 in data set [3] (setting [11]) and in data set [3] (setting [12]) were 100 nM and 0.04 nM, respectively.
As to `COc1ccc([C@@]23Oc4cc(OC)cc(OC)c4[C@]2(O)[C@H](O)[C@H](C(=O)N(C)C)[C@H]3c2ccccc2)cc1` [Roc-A, rocaglamide A], the “HCVpp entry (in words)” value in data set [4] is recorded as “suppressed HCVpp entry”. This compound also had a half-life at 1 µM in [5] of 37 min. The “HCV RNA replication or protein translation” value in data set [6] is “did not inhibit HCV RNA replication or protein translation”. In addition, the CHIKVpp infection entry in data set [7] is recorded as “significantly reduced”. In data set [8], the PHB-CRaf interaction entry is “disrupted the PHB-CRaf interaction”. Further, the “cell surface expression of PHB1 and 2” value in [9] was “decreased the cell surface expression of PHB1 and 2”. Moreover, the “PHB1, 2, Ras and CRaf total protein level” value in data set [10] is “decreased PHB1, 2, Ras, and CRaf at the total protein level”. The “HCVcc infection / HCV entry inhibition (in words)” value in data set [3] was “significantly reduced”.
For the compound (-)-rocaglamide [(−) Roc-A], the CC50 in data set [1] (setting [11]) was 50000 nM; in data set [1] (setting [12]), 300 nM. For the same compound, the “TI (CC50/EC50)” value in data set [3] (3 h incubation) was 50; in [3] (48 h incubation) it was 75. In addition, the “HCVcc infection / HCV entry inhibition (in words)” value in [3] is on record as “stronger inhibition on HCV entry than the (+) enantiomer”. For the same compound, the EC50 in data set [3] (setting [11]) came to 1000 nM; in [3] (setting [12]), 4 nM.
In data set [1] (setting [11]), (+)-aglaroxin C came in with a CC50 of 100000 nM. Besides, the “TI (CC50/EC50)” value in [3] (3 h incubation) stood at 5a. In [3] (setting [11]), this compound gave an EC50 of 20000 nM.
Compound (+)-rocaglamide [(+) Roc-A] returned a CC50 in data set [1] (setting [11]) of 300000 nM. In data set [3] (setting [11]), the EC50 is more than 200000 nM.
(-)-aglaroxin C [(−)-Aglaroxin C] yielded a CC50 in data set [1] (setting [11]) of 12000 nM. In addition, in data set [3] (3 h incubation), the “TI (CC50/EC50)” value turned out to be 60a. In data set [3], the “HCVcc infection / HCV entry inhibition (in words)” value was “active enantiomer for HCV viral entry inhibition”. The same compound gave an EC50 in [3] (setting [11]) of 200 nM.
Regarding `CONC(=O)[C@H]1[C@@H](O)[C@@]2(O)c3c(OC)cc(OC)cc3O[C@@]2(c2ccc(OC)cc2)[C@@H]1c1ccccc1` [Compound E2, (-)-NH hydroxamate], the “anti-HCV activity by time of addition” value in [2] was “appeared to inhibit HCV no matter when added”.

By CC50 is commonly meant the concentration that lowers cell viability or growth by half. For orientation: EC50 means the concentration at which the effect is half-maximal. In general, half-life refers to the time in which the quantity being followed falls by half.
